The results in this text go back to ChEMBL document CHEMBL1132497, “Synthesis and SAR of adatanserin: novel adamantyl aryl- and heteroarylpiperazines with dual serotonin 5-HT(1A) and 5-HT(2) activity as potential anxiolytic and antidepressant agents” (J Med Chem, 1999).

Test [1] concerns the target T1, 5-hydroxytryptamine receptor 1A (Rattus norvegicus, UniProt P19327).
T1 sequence (P19327 whole entry): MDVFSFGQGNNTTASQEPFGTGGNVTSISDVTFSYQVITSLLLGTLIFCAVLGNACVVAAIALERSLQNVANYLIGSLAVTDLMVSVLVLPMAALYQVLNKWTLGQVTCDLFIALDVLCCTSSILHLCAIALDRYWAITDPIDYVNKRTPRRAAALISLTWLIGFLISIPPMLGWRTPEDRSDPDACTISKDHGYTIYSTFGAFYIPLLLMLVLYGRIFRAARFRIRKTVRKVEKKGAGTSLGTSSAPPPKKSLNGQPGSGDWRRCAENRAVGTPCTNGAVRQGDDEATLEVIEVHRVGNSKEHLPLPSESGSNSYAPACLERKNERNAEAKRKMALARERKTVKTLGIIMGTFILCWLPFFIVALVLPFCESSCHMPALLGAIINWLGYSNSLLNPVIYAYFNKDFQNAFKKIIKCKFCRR
Description: Antagonist activity against rat hippocampal tissue 5-hydroxytryptamine 1A receptor. It is filed as functional, tissue-based, Hippocampus.

In test [2] the target is D(2) dopamine receptor (Rattus norvegicus) (UniProt P61169). Description: Inhibitory activity against Dopamine receptor D2 of rat limbic tissue at 1 uM. Format: tissue-based. The settings on record: Limbic system.
Chain of D(2) dopamine receptor (Rattus norvegicus) (P61169 whole entry): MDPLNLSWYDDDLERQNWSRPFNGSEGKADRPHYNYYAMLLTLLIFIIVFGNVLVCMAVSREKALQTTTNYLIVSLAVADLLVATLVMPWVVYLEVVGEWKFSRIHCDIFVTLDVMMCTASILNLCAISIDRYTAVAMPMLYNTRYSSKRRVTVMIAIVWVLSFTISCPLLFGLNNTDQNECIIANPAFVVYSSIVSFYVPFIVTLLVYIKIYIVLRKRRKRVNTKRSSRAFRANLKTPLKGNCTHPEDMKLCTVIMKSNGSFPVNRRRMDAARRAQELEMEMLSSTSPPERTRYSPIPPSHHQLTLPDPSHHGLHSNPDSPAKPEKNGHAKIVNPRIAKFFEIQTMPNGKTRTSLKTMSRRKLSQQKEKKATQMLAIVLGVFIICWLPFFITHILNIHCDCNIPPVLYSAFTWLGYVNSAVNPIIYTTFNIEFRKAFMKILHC
Test [3] concerns the target Serotonin 2 (5-HT2) receptor (Rattus norvegicus, UniProt P30994+P08909+P14842). Description: Inhibitory activity against rat cortical 5-hydroxytryptamine 2 receptor. It is filed as protein assay. The method in brief: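 Cortical membranes from male Sprague–Dawley rats, incubated 15 min at 37 °C in 50 mM Tris pH 7.6 with 1.0 nM [3H]ketanserin and a range of drug concentrations. Nonspecific binding defined with 100 μM methysergide. Run by filtration and counting.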

Test [4] addresses T2, 5-hydroxytryptamine receptor 1A (Rattus norvegicus) (UniProt P19327).
T2 sequence (whole entry): T1 sequence (P19327 whole entry)
Description: Inhibitory activity against 5-hydroxytryptamine 1A receptor of rat hippocampal tissue at 1 uM. It is filed as tissue-based. The following applies: Hippocampus.

Compound `C[C@@]12C[C@@H]3C[C@@H](CC(CC(=O)NCCN4CCN(c5cccc(Cl)c5)CC4)(C3)C1)C2` registered an inhibitory constant (Ki) in test [1] of 0.038 µM. For the same compound, the inhibition in test [2] was 40%.
As to `Cl.Cl.O=C(NCCN1CCN(c2ncccn2)CC1)C12CC3CC(CC1C3)C2`, the Ki is 0.0024 µM in test [1] and 0.262 µM in test [3]. In addition, the inhibition in test [2] amounted to 67%.
As for `O=C(NCCN1CCN(c2ccc(Cl)cc2)CC1)C12C[C@H]3C[C@@H](C1)C[C@@H](C2)C3`, the Ki in test [1] came to 0.096 µM. This counts as double-digit nanomolar.
For the compound `COc1ccccc1N1CCN(CCCOC(=O)CC23C[C@H]4C[C@@H](C2)C[C@](C)(C4)C3)CC1`, the inhibitory constant (Ki) in test [1] was 0.017 µM. The same compound had an inhibition in test [2] of 95%.
With `O=C(OCCN1CCN(c2ncccn2)CC1)C12CC3CC(CC1C3)C2`, the inhibition in test [2] came to 47%.
Turning to `O=C(OCCCN1CCN(c2cccc(C(F)(F)F)c2)CC1)C12C[C@H]3C[C@@H](C1)C[C@@H](C2)C3`, the inhibition is 54% in test [2] and 75% in test [4].
`O=C(OCCCN1CCN(Cc2ccccc2)CC1)C12C[C@H]3C[C@@H](C1)C[C@@H](C2)C3`: the inhibition in test [4] is 63%.
Regarding `O=C(NCCN1CCN(c2ncccn2)CC1)NC12C[C@H]3C[C@@H](C1)C[C@@H](C2)C3`, the Ki in test [1] was determined as 0.077 µM; in test [3], 0.071 µM. This compound displayed an inhibition in test [2] of 72%.
On to `C[C@@]12C[C@@H]3C[C@@H](CC(CC(=O)NCCCN4CCN(c5ncccn5)CC4)(C3)C1)C2`, for which the inhibition in test [2] is 20%; in test [4], 68%.
Turning to `CN(CCN1CCN(c2ncccn2)CC1)C(=O)C12C[C@H]3C[C@@H](C1)C[C@@H](C2)C3`, the Ki in test [1] amounted to 0.06 µM.
In turn, `C[C@@]12C[C@@H]3C[C@@H](CC(CC(=O)OCCCN4CCN(c5cccc(C(F)(F)F)c5)CC4)(C3)C1)C2` gave an inhibition in test [4] of 56%.
Turning to `O=C(OCCN1CCN(C(c2ccc(F)cc2)c2ccc(F)cc2)CC1)C12C[C@H]3C[C@@H](C1)C[C@@H](C2)C3`, the inhibition in test [4] turned out to be 4%.
`O=C(NCCN1CCN(c2cccc(Cl)c2)CC1)NC12C[C@H]3C[C@@H](C1)C[C@@H](C2)C3`: the Ki turned out to be 0.061 µM in test [1] and 0.089 µM in test [3]. The compound also gave an inhibition in test [2] of 56%.
In test [1], `CC(C)(CN1CCN(c2ncccn2)CC1)NC(=O)C12C[C@H]3C[C@@H](C1)C[C@@H](C2)C3` returned an inhibition constant Ki of 0.127 µM.
For `C[C@@]12C[C@@H]3C[C@@H](CC(CC(=O)OCCN4CCN(c5cccc(C(F)(F)F)c5)CC4)(C3)C1)C2`, the inhibition in test [2] turned out to be 29%; in test [4], 35%.
Compound `CC(C)(CN1CCN(Cc2ccccc2)CC1)NC(=O)C12C[C@H]3C[C@@H](C1)C[C@@H](C2)C3` had an inhibition in test [4] of 0%.
As to `O=C(NC12C[C@H]3C[C@@H](C1)C[C@@H](C2)C3)N1CCN(c2ncccn2)CC1`, in test [4], the inhibition was 3%.
Same read-out and setting: as for `O=C(NCCN1CCN(C(c2ccc(Cl)cc2)c2ccc(Cl)cc2)CC1)NC12C[C@H]3C[C@@H](C1)C[C@@H](C2)C3`, the figure is 9%; as for `CC(C)N(CCN1CCN(c2ncccn2)CC1)C(=O)C12C[C@H]3C[C@@H](C1)C[C@@H](C2)C3`, 36%; as for `C[C@@]12C[C@@H]3C[C@@H](CC(CC(=O)NCCCN4CCN(c5cccc(Cl)c5)CC4)(C3)C1)C2`, 81%.
Consider `C[C@@]12C[C@@H]3C[C@@H](CC(CC(=O)OCCN4CCN(c5cccc(Cl)c5)CC4)(C3)C1)C2`, for which the inhibition in test [2] is 19%; in test [4], 34%.
Consider `COc1ccccc1N1CCN(CCCOC(=O)C23CC4C[C@@H](C[C@H]2C4)C3)CC1`, for which the Ki in test [1] is 0.026 µM. The inhibition in test [2] was determined as 100%.
Regarding `Cl.Cl.O=C(NCCCN1CCN(c2cccc(Cl)c2)CC1)NC12C[C@H]3C[C@@H](C1)C[C@@H](C2)C3`, the Ki in test [1] was 0.045 µM; in test [3], 0.277 µM. For the same compound, in test [2], the inhibition was found to be 38%.
Take `C[C@@]12C[C@@H]3C[C@@H](CC(CC(=O)OCCN4CCN(c5ncccn5)CC4)(C3)C1)C2`: the inhibition in test [2] came to 39%; in test [4], 72%.
Turning to `C[C@@]12C[C@@H]3C[C@@H](CC(CC(=O)OCCCN4CCN(c5cccc(Cl)c5)CC4)(C3)C1)C2`, the inhibition in test [4] came to 58%.
Turning to `O=C(NC12C[C@H]3C[C@@H](C1)C[C@@H](C2)C3)N1CCN(c2cccc(Cl)c2)CC1`, in test [4], the inhibition is 0%.
As for `Cl.Cl.O=C(NCCCN1CCN(c2cccc(Cl)c2)CC1)C12CC3CC(CC1C3)C2`, the inhibition constant (Ki) in test [1] is 0.01 µM; in test [3] it was 0.0043 µM. In test [2], this compound yielded an inhibition of 31%.
In test [1], `O=C(NCCN1CCN(Cc2ccccc2)CC1)C12C[C@H]3C[C@@H](C1)C[C@@H](C2)C3` displayed an inhibitory constant (Ki) of 0.046 µM. This compound showed an inhibition in test [2] of 8%.
On to `O=C(N1CCN(c2ncccn2)CC1)C12C[C@H]3C[C@@H](C1)C[C@@H](C2)C3`, for which, in test [4], the inhibition was determined as 9%.
Regarding `Cl.Cl.O=C(NCCCN1CCN(c2ncccn2)CC1)C12C[C@H]3C[C@@H](C1)C[C@@H](C2)C3`, the inhibition constant Ki in test [1] was found to be 0.089 µM; in test [3], 0.021 µM. In test [2], this compound had an inhibition of 6%.
Consider `C[C@@H](CN1CCN(c2ncccn2)CC1)NC(=O)C12C[C@H]3C[C@@H](C1)C[C@@H](C2)C3`, for which the inhibition was 1% in test [2] and 21% in test [4].
Consider `Cl.Cl.O=C(NCCCN1CCN(c2ncccn2)CC1)C12CC3CC(CC1C3)C2`, for which the Ki in test [3] turned out to be 0.286 µM. The compound also gave an inhibition in test [2] of 27%.
In test [1], `O=C(NC12C[C@H]3C[C@@H](C1)C[C@@H](C2)C3)OCCN1CCN(c2cccc(Cl)c2)CC1` registered an inhibition constant Ki of 0.076 µM. In test [2], the inhibition is 36%.
The corresponding values for `COc1ccccc1N1CCN(CCOC(=O)NC23C[C@H]4C[C@@H](C2)C[C@@H](C3)C4)CC1` are 0.04 µM and 95%.
In test [1], `C[C@H](CN1CCN(Cc2ccccc2)CC1)NC(=O)C12C[C@H]3C[C@@H](C1)C[C@@H](C2)C3` came in with an inhibition constant Ki of 0.037 µM. In test [2], this compound gave an inhibition of 14%.
With `Cl.Cl.Cl.O=C(CCN1CCN(c2ncccn2)CC1)NC12C[C@H]3C[C@@H](C1)C[C@@H](C2)C3`, the inhibition constant (Ki) in test [1] stood at 0.131 µM; in test [3] it was 0.047 µM. The inhibition in test [2] is 14%.
Consider `O=C(OCCCN1CCN(c2ncccn2)CC1)C12C[C@H]3C[C@@H](C1)C[C@@H](C2)C3`, for which the inhibition in test [2] was 33%; in test [4], 72%.
`COc1ccccc1N1CCN(CCOC(=O)C23CC4C[C@@H](C[C@H]2C4)C3)CC1`: the affinity in test [1] corresponds to a Ki of 0.0048 µM. Further, in test [2], the inhibition was 100%.
On to `Cl.Cl.O=C(NCCN1CCN(c2cccc(Cl)c2)CC1)C12CC3CC(CC1C3)C2`, for which the inhibition constant Ki was determined as 0.0007 µM in test [1] and 0.0023 µM in test [3]. In test [2], the inhibition was 94%.
In the case of `O=C(NCCCN1CCN(c2cccc(Cl)c2)CC1)C12C[C@H]3C[C@@H](C1)C[C@@H](C2)C3`, in test [1], the Ki stood at 0.019 µM. Further, in test [2], the inhibition was determined as 32%.
For `O=C(NCCN1CCN(c2cccc(C(F)(F)F)c2)CC1)C12CC3CC(CC1C3)C2`, the inhibition stood at 73% in test [2] and 83% in test [4].
Regarding `C[C@@]12C[C@@H]3C[C@@H](CC(CC(=O)NCCN4CCN(c5ncccn5)CC4)(C3)C1)C2`, the affinity in test [1], expressed as Ki, was 0.03 µM.
